Experimental data: publication PMC7583637 (Bioconjugate Chemistry, 2020)
Where a SMILES comes first, the peptide text is derived from it. [ ]: non-standard residue; d: D form. Dip = N[C@H](C(=O)O)C(c1ccccc1)c1ccccc1; Chg = N[C@H](C(=O)O)C1CCCCC1; NMeA = CN[C@@H](C)C(=O)O

Assays:
[1] = molecular target: XIAP L-Bir2-Bir3 (Homo sapiens, UniProt P98170); assay: Competitive fluorescence polarization binding assay with Smac-1F probe
[2] = system: c-FLIP mRNA; assay: RT-qPCR of c-FLIP mRNA expression; format: cell-based, human; conditions: 300 nM, Lipofectamine LTX, 24 h; for Effect on c-FLIP mRNA levels: A549; for Reduction of c-FLIP mRNA levels: A549, relative to reference genes, ΔΔCq, n = 3
[3] = system: A549 cells; assay: AlamarBlue viability assay after lipofection of SMC-PSO conjugates; format: cell-based, human; conditions: 100 nM, Lipofectamine LTX, 48 h, no TRAIL; for Loss of viability: relative to medium control
Outline: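 A549 cells in DMEM with 10% FCS and 4 mM glutamine (37 °C, 5% CO2) were seeded at 5 × 10³ cells/well and grown 24 h to ~70% confluency. Conjugate in OptiMEM was complexed with PLUS Reagent, then Lipofectamine LTX (20 min, RT), and added at 100 nM final in antibiotic-free medium. After 48 h, cells were PBS-washed and given alamarBlue (1:10 in PBS) for 2 h at 37 °C. Fluorescence was read at 531/590 nm relative to medium control.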

[4] = system: c-FLIP; conditions: 2′-MOE-RNA/DNA gapmer PSOs; cited from earlier work
[5] = system: A549 cells; conditions: read-out: IC50, toxicity to A549 cells; cited from earlier work
[6] = system: A549 cells; assay: AlamarBlue viability assay, PNA-CPP and SMC-PNA-CPP conjugates or chloroquine; format: cell-based, human; conditions: control experiments, Figure S7A
[7] = system: Caspase 3 and 7 activity; assay: Caspase 3/7 assay; format: cell-based, human; conditions: 200 nM conjugate, 2 ng/mL SuperKillerTRAIL, 24 h, DEVD-AFC
Outline: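 A549 cells were seeded in 6-well plates 24 h ahead and lipofected to a final 200 nM with 2 ng/mL SuperKillerTRAIL. After 24 h, cells were harvested and lysed (HEPES/NaCl/EDTA/1% Triton X-100, pH 7.5; 20 min on ice with sonication), and protein was measured by BCA. 35 μg protein was mixed with 2× buffer (HEPES, 20 mM DTT, 20% glycerol, pH 7.5) containing 50 μM DEVD-AFC, 2 h at 37 °C in the dark. […] versus medium-treated control; SD shown.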

Chain of XIAP L-Bir2-Bir3 (P98170 120-356): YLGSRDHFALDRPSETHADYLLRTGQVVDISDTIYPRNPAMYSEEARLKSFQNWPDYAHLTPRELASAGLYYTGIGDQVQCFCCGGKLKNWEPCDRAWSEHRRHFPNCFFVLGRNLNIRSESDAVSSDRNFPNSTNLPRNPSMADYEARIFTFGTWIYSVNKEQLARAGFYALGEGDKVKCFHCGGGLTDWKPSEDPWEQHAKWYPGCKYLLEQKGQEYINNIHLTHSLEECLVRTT

CN[C@@H](C)C(=O)N[C@H](C(=O)N1CCC[C@H]1C(=O)N[C@H](C(=O)NCC(N)=O)C(c1ccccc1)c1ccccc1)C1CCCCC1 [SMC, H-MeAla-Chg-Pro-Dip-Gly-NH2] (H-[NMeA][Chg]P[Dip]G-NH2)
IC50 [1]: 4.6 µM

AcS-Chg-Pro-Dip-Gly-Gly-Lys(N3-DBCO-AGTTCTCTCTGCCCCTAGAT)-Dap(AcS-Chg-Pro-Dip)-NH2 [(AcSMC)2-scrPSO1]
Effect on c-FLIP mRNA levels [2]: upregulation of c-FLICE did not occur

5'-ACTTGTCCCTGCTCCTTGAA-3' (full phosphorothioate, further chemistry not given here) [ISIS 23296, reference compound]
Reduction of c-FLIP mRNA levels [2]: up to 50%
Loss of viability [3]: ca. 30%
Knockdown reported in original publication [4]: 70%

octaarginine
IC50 [5]: > 1000 µM

Transportan
IC50 [5]: 2.5 µM

5'-AGTTCTCTCTGCCCCTAGAT-3' (phosphorothioate, further chemistry not given here) [unconjugated, scrambled PSO, reference compound]
Effect on c-FLIP mRNA levels [2]: significant upregulation of c-FLIP levels
Effect on viability [3]: some decrease in viability

Penetratin
IC50 [5]: 60.8 µM

Ac-Gly-Lys(N3-DBCO-ACTTGTCCCTGCTCCTTGAA)-Dap(MeA-Chg-Pro-Dip)-NH2 [SMC-PSO1]
Loss of viability [3]: 40%

MeA-Chg-Pro-Dip-Gly-Gly-Lys(N3-DBCO-AGTTCTCTCTGCCCCTAGAT)-Dap(MeA-Chg-Pro-Dip)-NH2 [(SMC)2-scrPSO1]
Effect on c-FLIP mRNA levels [2]: upregulation of c-FLICE did not occur

Ac-Gly-Lys(N3-DBCO-AGTTCTCTCTGCCCCTAGAT)-Dap(AcS-Chg-Pro-Dip)-NH2 [AcSMC-scrPSO1]
Effect on viability [3]: some decrease in viability

Ac-Gly-Lys(N3-DBCO-ACTTGTCCCTGCTCCTTGAA)-Dap(AcS-Chg-Pro-Dip)-NH2 [AcSMC-PSO1]
Loss of viability [3]: ca. 30%

AcS-Chg-Pro-Dip-Gly-Gly-Lys(N3-DBCO-ACTTGTCCCTGCTCCTTGAA)-Dap(AcS-Chg-Pro-Dip)-NH2 [(AcSMC)2-PSO1]
Reduction of c-FLIP mRNA levels [2]: around 40%

CCN(CC)CCCC(C)Nc1ccnc2cc(Cl)ccc12 (centres unmarked) [chloroquine]
Concentration up to which viability of A549 cells is not affected [6]: up to 200 μM

Ac-Gly-Lys(N3-DBCO-AGTTCTCTCTGCCCCTAGAT)-Dap(MeA-Chg-Pro-Dip)-NH2 [SMC-scrPSO1]
Loss of viability [3]: ca. 30%

MeA-Chg-Pro-Dip-Gly-Gly-Lys(N3-DBCO-ACTTGTCCCTGCTCCTTGAA)-Dap(MeA-Chg-Pro-Dip)-NH2 [(SMC)2-PSO1]
Increase of caspase 3/7 activity over background [7]: ~40 fold
Reduction of c-FLIP mRNA levels [2]: around 40%
Loss of viability [3]: 50–60%
